According to paper PMC11439923 (Scientific Reports, 2024):

Tests used:
[1] = tested on: HNSCC cell lines (FaDu, Cal-27, and Ca9-22); experiment: Cell viability assay; type: cell-based, human; conditions: Cal-27 and FaDu; 1 µM single agent; 48 and 72 h; MTT
In short: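 Seeded 8 × 10^3 cells/well in 10% FBS medium: MEM for Ca9-22; high-glucose DMEM for FaDu, Cal-27, HaCaT; DMEM/F12 for HK-2. Grown 24 h at 37 °C, 5% CO2, then dosed 24, 48 or 72 h: derivatives 0.001–20 µM, parent glycoside and platinum reference 0.01–50 µM. MTT 0.5 mg/ml 4 h, formazan dissolved in DMSO, A570. IC50 by nonlinear regression. Triplicate, ≥3 independent experiments.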

[2] = tested on: FaDu spheroids; experiment: Three-dimensional culture, spheroid live/dead staining; type: cell-based, human; conditions: 50 µM cisplatin, 72 h
In short: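 FaDu seeded 500 cells/well in U-bottom ultralow-attachment plates, spheroids formed over 72 h at 37 °C, 5% CO2. Spheroids exposed 72 h to a concentration series of test compound or platinum reference. Stained 1 h with Hoechst 33342 (live) and ethidium homodimer-1 (dead), imaged by high-content system. Read-out: Hoechst/EthD-1 mean fluorescence intensity ratio. One-way ANOVA with Tukey's test.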

[3] = tested on: healthy mice; conditions: cited from earlier work
[4] = tested on: E-cadherin mRNA and protein; experiment: E-cadherin expression; type: cell-based, human; conditions: Cal-27 and FaDu; 36 h; ECDD-S18 0.1, 1, 2 µM, bafilomycin A1 0.1 µM
[5] = tested on: CTSD mRNA; experiment: Quantitative RT-PCR of CTSD; type: cell-based, human; conditions: 36 h, ECDD-S18 0.1, 1, 2 µM, bafilomycin A1 0.1 µM, vs DMSO
[6] = tested on: cathepsin D (CTSD); experiment: Western blot of cathepsin D; type: cell-based, human; conditions: 36 h, ECDD-S18 0.1, 1, 2 µM, bafilomycin A1 0.1 µM, vs DMSO
In short: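 Cal-27 or FaDu seeded 5 × 10^5 cells per 60 mm dish for 24 h, treated 36 h with test compound (0.1, 1, 2 µM), 0.1 µM bafilomycin A1 or DMSO. RIPA lysates run on SDS-PAGE, transferred to PVDF, blocked in 5% milk 1 h. Probed overnight at 4 °C for pro/mature cathepsin D, N-cadherin, GAPDH; HRP secondary, ECL on film. Densitometry normalised to GAPDH, fold change versus untreated.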

[7] = tested on: V-ATPase activity; experiment: LysoTracker Red staining; type: cell-based, human; conditions: Cal-27 and FaDu; 0.1 µM; 24 h
In short: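 Cal-27 and FaDu plated 8 × 10^3 cells/well in black 96-well plates for 24 h. Treated 24 h with test compound (0.1, 1, 2 µM) or 0.1 µM bafilomycin A1. LysoTracker 2 h, immediate fixation in 4% paraformaldehyde 20 min, DAPI 30 min at room temperature. Lysosomal fluorescence intensity quantified by high-content imaging.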

Compound	cell viability [1]	Live/dead cell ratio (Hoechst 33342 to EthD-1) [2]	WBC and RBC levels [3]	body weight loss [3]	expression of E-cadherin mRNA and protein [4]	mRNA expression of CTSD ([5]; Cal-27)	mRNA expression of CTSD ([5]; FaDu)	protein expression of mature CTSD ([6]; Cal-27)	protein expression of mature CTSD ([6]; FaDu)	LysoTracker red fluorescence intensity relative to DMSO control [7]
N.N.[Cl][Pt][Cl] [Cisplatin]	slight suppression	significantly reduced	marked decrease	30–40%	–	–	–	–	–	–
CO/C1=C\C(C)=C\[C@@H](C)[C@@H](O)[C@@H](C)C/C(C)=C/C=C/[C@H](OC)[C@@H]([C@@H](C)[C@@H](O)[C@H](C)[C@@]2(O)C[C@@H](O)[C@H](C)[C@@H](C(C)C)O2)OC1=O [bafilomycin A1]	–	–	–	–	no effect	significantly decreased	significantly decreased	downregulated	downregulated	significantly decreased
